Measurements taken from ChEMBL document CHEMBL4334422, “Toxicities and beneficial protection of H2S donors based on nonsteroidal anti-inflammatory drugs” (Medchemcomm, 2019).
Calls of active or inactive are those of the source. The calls are words filed in the database; no cut-off is given here.

Tests used:
[1] = Toxicity in Wistar kyoto rat assessed as a large amount of exudation in glomerulus at 10 mg/kg, ip administered for 14 days by TEM assay; assay type: organism-based; conditions: in vivo, 336 h
Method in brief: (§1)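 WKY rats were given 10 mg·kg⁻¹ intraperitoneally daily for 14 days, with vehicle-treated controls. Liver and kidney were collected and fixed in 4% glutaraldehyde. Tissue was examined after HE staining by light microscopy and by transmission electron microscopy at 6000, 10000 and 20000-fold.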

[2] = Toxicity in Wistar kyoto rat assessed as central venous in liver at 10 mg/kg, ip administered for 14 days by H and E staining based assay; assay type: organism-based; conditions: in vivo, 336 h; method in brief: as §1
[3] = Toxicity in Wistar kyoto rat assessed as intact hepatic lobule structure at 10 mg/kg, ip administered for 14 days by H and E staining based assay; assay type: organism-based; conditions: in vivo, 336 h
Method in brief: (§2)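 WKY rats were dosed intraperitoneally at 10 mg/kg daily for 14 days, using the 10% 1,3-propanediol vehicle, with a vehicle control group. Liver and kidney were collected and fixed immediately in 4% glutaraldehyde. Sections were stained with haematoxylin and eosin and scored for structural change under light microscopy.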

[4] = Toxicity in Wistar kyoto rat assessed as hepatic sinus congestion at 10 mg/kg, ip administered for 14 days by H and E staining based assay; assay type: organism-based; conditions: in vivo, 336 h; method in brief: as §1
[5] = Toxicity in Wistar kyoto rat assessed as stromal hyperplasia at 10 mg/kg, ip administered for 14 days by TEM assay; assay type: organism-based; conditions: in vivo, 336 h
Method in brief: (§3)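 After 14 days of daily intraperitoneal dosing at 10 mg/kg in WKY rats, with vehicle controls, liver and kidney were fixed in 4% glutaraldehyde. Ultrastructure was examined by transmission electron microscopy at 6000-, 10000- and 20000-fold magnification.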

[6] = Cardiotoxicity in SHR rat assessed as thin myocardial fiber formation at 10 mg/kg, ip administered for 14 days by H and E staining based microscopic assay; assay type: toxicity, organism-based; conditions: in vivo, 336 h
Method in brief: (§4)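 SHRs were given 10 mg·kg⁻¹ intraperitoneally per day for 14 consecutive days, with an ibuprofen comparator and a normal control. Myocardial tissue was then removed. Sections were HE-stained for light microscopy and also examined by transmission electron microscopy at 6000, 10000 and 20000-fold.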

[7] = test system: Rattus norvegicus; assay: Antihypertensive activity in ip dosed spontaneously hypertensive Wistar kyoto rat assessed as reduction in diastolic arterial pressure administered for 6 hrs and measured every 30 mins post treatment by tail-cuff method; assay type: functional, organism-based
Method in brief: (§5)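 Male SHRs (8 weeks, 300 ± 25 g; 6 per group), given compound intraperitoneally once daily at 8 am in 0.5% (w/v) sodium carboxymethyl cellulose/DMSO 3/1 (v/v), 2 mL·kg⁻¹. Vehicle-treated SHR and WKY controls. SBP, DBP and heart rate were measured by tail-cuff on awake, restrained rats before dosing, then every 30 min for 6 h. Values are mean ± SD of four independent experiments.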

[8] = Toxicity in Wistar kyoto rat assessed as necrosis in renal tubular epithelial cells at 10 mg/kg, ip administered for 14 days by H and E staining based assay; assay type: organism-based; conditions: in vivo, 336 h; method in brief: as §2
[9] = Toxicity in Wistar kyoto rat assessed as increase in heterochromatin in liver tissue at 10 mg/kg, ip administered for 14 days by TEM assay; assay type: organism-based; conditions: in vivo, 336 h; method in brief: as §3
[10] = Toxicity in Wistar kyoto rat assessed as abnormal nuclear morphology in liver tissue at 10 mg/kg, ip administered for 14 days by TEM assay; assay type: organism-based; conditions: in vivo, 336 h; method in brief: as §1
[11] = Toxicity in Wistar kyoto rat assessed as light staining in cytoplasm of liver tissue at 10 mg/kg, ip administered for 14 days by H and E staining based assay; assay type: organism-based; conditions: in vivo, 336 h; method in brief: as §2
[12] = Toxicity in Wistar kyoto rat assessed as loose cytoplasm in kidney tissue at 10 mg/kg, ip administered for 14 days by H and E staining based assay; assay type: organism-based; conditions: in vivo, 336 h; method in brief: as §2
[13] = Toxicity in Wistar kyoto rat assessed as increase in lipid droplets in cytoplasm in liver tissue at 10 mg/kg, ip administered for 14 days by TEM assay; assay type: organism-based; conditions: in vivo, 336 h; method in brief: as §3
[14] = Toxicity in Wistar kyoto rat assessed as chromatin edge collection in liver tissue at 10 mg/kg, ip administered for 14 days by TEM assay; assay type: organism-based; conditions: in vivo, 336 h; method in brief: as §1
[15] = Cardiotoxicity in SHR rat assessed as neatly arranged myocardial fibers at 10 mg/kg, ip administered for 14 days by H and E staining based microscopic assay; assay type: toxicity, organism-based; conditions: in vivo, 336 h; method in brief: as §4
[16] = Toxicity in Wistar kyoto rat assessed as swollen hepatocytes at 10 mg/kg, ip administered for 14 days by H and E staining based assay; assay type: organism-based; conditions: in vivo, 336 h; method in brief: as §2
[17] = Toxicity in Wistar kyoto rat assessed as swollen proximal convoluted tubule cells at 10 mg/kg, ip administered for 14 days by H and E staining based assay; assay type: organism-based; conditions: in vivo, 336 h; method in brief: as §2
[18] = Toxicity in Wistar kyoto rat assessed as swollen gastric cell at 10 mg/kg, ip administered for 14 days by H and E staining based optical microscopic method; assay type: organism-based; conditions: in vivo, 336 h
Method in brief: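 WKY rats, 3 per group, were dosed for 14 days, with the compound at 10 mg/kg per dose and the ibuprofen comparator at 6.1 mg/kg. Rats were anaesthetised with ether and killed by cervical dislocation. Stomach and intestine were sectioned at 5-10 µm, stained with haematoxylin and eosin, and examined by optical microscopy.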

[19] = Toxicity in Wistar kyoto rat assessed as visible gaps in kidney tissue at 10 mg/kg, ip administered for 14 days by H and E staining based assay; assay type: organism-based; conditions: in vivo, 336 h; method in brief: as §2
[20] = Cardiotoxicity in SHR rat assessed as myocardial fibers thickening at 10 mg/kg, ip administered for 14 days by H and E staining based microscopic assay; assay type: toxicity, organism-based; conditions: in vivo, 336 h; method in brief: as §4
[21] = Toxicity in Wistar kyoto rat assessed as swollen glomerular endothelial cells at 10 mg/kg, ip administered for 14 days by TEM assay; assay type: organism-based; conditions: in vivo, 336 h; method in brief: as §3
[22] = Toxicity in Wistar kyoto rat assessed as visible gaps in hepatocytes at 10 mg/kg, ip administered for 14 days by H and E staining based assay; assay type: organism-based; conditions: in vivo, 336 h; method in brief: as §2
[23] = test system: Rattus norvegicus; assay: Antihypertensive activity in spontaneously hypertensive Wistar kyoto rat assessed as reduction in diastolic arterial pressure at 20 mg/kg, ip administered for 6 hrs and measured every 30 mins post treatment by tail-cuff method; assay type: functional; method in brief: as §5
[24] = test system: Rattus norvegicus; assay: Antihypertensive activity in spontaneously hypertensive Wistar kyoto rat assessed as reduction in systolic arterial pressure at 40 mg/kg, ip administered for 6 hrs and measured every 30 mins post treatment by tail-cuff method; assay type: functional; method in brief: as §5
[25] = test system: Rattus norvegicus; assay: Antihypertensive activity in spontaneously hypertensive Wistar kyoto rat assessed as reduction in systolic arterial pressure at 20 mg/kg, ip administered for 6 hrs and measured every 30 mins post treatment by tail-cuff method; assay type: functional; method in brief: as §5
[26] = test system: Rattus norvegicus; assay: Antihypertensive activity in spontaneously hypertensive Wistar kyoto rat assessed as reduction in systolic arterial pressure at 10 mg/kg, ip administered for 6 hrs and measured every 30 mins post treatment by tail-cuff method; assay type: functional; method in brief: as §5
[27] = test system: Rattus norvegicus; assay: Antihypertensive activity in spontaneously hypertensive Wistar kyoto rat assessed as reduction in diastolic arterial pressure at 10 mg/kg, ip administered for 6 hrs and measured every 30 mins post treatment by tail-cuff method; assay type: functional; method in brief: as §5
[28] = Toxicity in Wistar kyoto rat assessed as congestion in renal tissue at 10 mg/kg, ip administered for 14 days by H and E staining based assay; assay type: organism-based; conditions: in vivo, 336 h; method in brief: as §1
[29] = test system: Rattus norvegicus; assay: Antihypertensive activity in ip dosed spontaneously hypertensive Wistar kyoto rat assessed as reduction in systolic arterial pressure administered for 6 hrs and measured every 30 mins post treatment by tail-cuff method; assay type: functional, organism-based; method in brief: as §5
[30] = test system: Rattus norvegicus; assay: Cardioprotective activity in SHR rat assessed as change in myocardial disk dissociation at 10 mg/kg, ip administered for 14 days by TEM analysis; assay type: functional, organism-based; method in brief: as §4
[31] = test system: Rattus norvegicus; assay: Cardioprotective activity in SHR rat assessed as neatly arrange myofibrils at 10 mg/kg, ip administered for 14 days by TEM analysis; assay type: functional, organism-based; method in brief: as §4

Row | Structure (SMILES) | Activity [2] | Activity [3] | Activity [4] | Activity [6] | Activity [7] | Activity [11] | Activity [12] | Activity [15] | Activity [16] | Activity [22] | Activity [23] [mmHg] | Activity [24] [mmHg] | Activity [25] [mmHg] | Systolic arterial pressure [26] [mmHg] | Diastolic arterial pressure [27] [mmHg] | other results
1 | CC(C)Cc1ccc(C(C)C(=O)Oc2ccc(C(N)=S)cc2)cc1 (stereo unspecified) | Toxic | Non-Toxic | Toxic | Active | Dose-dependent effect | Toxic | Toxic | Non-Toxic | Toxic | Toxic |  |  |  |  |  | Activity [1]: Toxic; Activity [5]: Toxic; Activity [8]: Toxic; Activity [9]: Toxic; Activity [10]: Toxic; Activity [13]: Toxic; Activity [14]: Toxic; Activity [17]: Toxic; Activity [18]: Non-Toxic; Activity [19]: Toxic; Activity [20]: Active; Activity [21]: Toxic
2 | CC(C)Cc1ccc(C(C)C(=O)Oc2ccc(-c3cc(=S)ss3)cc2)cc1 (stereo unspecified) | Toxic | Non-Toxic | Toxic |  |  | Toxic | Toxic |  | Toxic | Toxic | 115.1 | 135.1 | 136.7 | 142.9 | 116.3 | Activity [28]: Toxic
3 | CC(=O)Nc1ccc(OC(=O)CCCCC2CCSS2)cc1 (stereo unspecified) |  |  |  | Active | Dose-dependent effect |  |  | Non-Toxic |  |  | 110.9 | 115.3 | 127.6 | 139.1 | 113.8 | Activity [29]: Dose-dependent effect; Activity [30]: Active; Activity [31]: Active
